Drawing on ChEMBL document CHEMBL1156240, “Papyriferic acid derivatives as reversal agents of multidrug resistance in cancer cells” (Bioorg Med Chem, 2010), this text covers IC50 for 35 compounds.

Experiment [1] is described as follows: Cytotoxicity against human multidrug-resistant KB-C2 cells after 48 hrs by MTT assay. Type of experiment: functional, cell-based. Particulars: KB-C2, 48 h. In outline:
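Seeded 5 × 10³ cells/well, preincubated 24 h, then compounds at 2, 10, 50, 100 µg/mL in medium (0.5% DMSO final) for 48 h. MTT 0.5 mg/mL for 4 h, formazan dissolved in DMSO, OD 540 nm; IC50 relative to vehicle controls.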

For the next experiment, the system named is KB. Description: Cytotoxicity against human KB cells after 48 hrs by MTT assay. Type of experiment: functional, cell-based.

With `CCCCCOC(=O)CC(=O)O[C@@H]1CC[C@]2(C)[C@H]3C[C@@H](OC(C)=O)[C@@H]4[C@@H]([C@]5(C)CC[C@H](C(C)(C)O)O5)CC[C@@]4(C)[C@]3(C)CC[C@H]2C1(C)C`, the IC50 is greater than 100 µM in experiment [1] and 45.4 µM in the experiment on KB. As for `CC(=O)O[C@@H]1C[C@@H]2[C@@]3(C)CC[C@@H](OC(=O)CC(=O)OCc4ccccc4)C(C)(C)[C@@H]3CC[C@@]2(C)[C@]2(C)CC[C@H]([C@]3(C)CC[C@H](C(C)(C)O)O3)[C@@H]12`, the IC50 in experiment [1] is greater than 100 µM; in the experiment with KB, 43.7 µM. Regarding `CCCNC(=O)CC(=O)O[C@@H]1CC[C@]2(C)[C@H]3C[C@@H](OC(C)=O)[C@@H]4[C@@H]([C@]5(C)CC[C@H](C(C)(C)O)O5)CC[C@@]4(C)[C@]3(C)CC[C@H]2C1(C)C`, the values for the IC50 (in experiment [1]; with KB) were 40.8 µM and 46.1 µM, respectively. `CC(=O)O[C@@H]1C[C@@H]2[C@@]3(C)CC[C@@H](OC(=O)CC(=O)Nc4ccccc4)C(C)(C)[C@@H]3CC[C@@]2(C)[C@]2(C)CC[C@H]([C@]3(C)CC[C@H](C(C)(C)OC(=O)C(=O)Nc4ccccc4)O3)[C@@H]12`: the IC50 (in experiment [1]; in the experiment on KB) was greater than 100 µM each time. Regarding `CCCCCCCOC(=O)CC(=O)O[C@@H]1CC[C@]2(C)[C@H]3CC[C@@H]4[C@@H]([C@]5(C)CC[C@H](C(C)(C)O)O5)CC[C@@]4(C)[C@]3(C)CC[C@H]2C1(C)C`, the IC50 (in experiment [1]; with KB) was greater than 100 µM throughout. Regarding `C=CCOC(=O)CC(=O)O[C@@H]1CC[C@]2(C)[C@H]3C[C@@H](OC(C)=O)[C@@H]4[C@@H]([C@]5(C)CC[C@H](C(C)(C)O)O5)CC[C@@]4(C)[C@]3(C)CC[C@H]2C1(C)C`, the IC50 was 48.3 µM in experiment [1] and 34.8 µM with KB.

Turning to `CC(C)OC(=O)CC(=O)O[C@@H]1CC[C@]2(C)[C@H]3CC[C@@H]4[C@@H]([C@]5(C)CC[C@H](C(C)(C)O)O5)CC[C@@]4(C)[C@]3(C)CC[C@H]2C1(C)C`, the IC50 (in experiment [1]; in the experiment with KB) was greater than 100 µM each time.

As to `CCCOC(=O)CC(=O)O[C@@H]1CC[C@]2(C)[C@H]3C[C@@H](OC(C)=O)[C@@H]4[C@@H]([C@]5(C)CC[C@H](C(C)(C)O)O5)CC[C@@]4(C)[C@]3(C)CC[C@H]2C1(C)C`, the IC50 in experiment [1] came to 67.8 µM; with KB it was 27.8 µM.

As for `CCCCCCCCOC(=O)CC(=O)O[C@@H]1CC[C@]2(C)[C@H]3CC[C@@H]4[C@@H]([C@]5(C)CC[C@H](C(C)(C)O)O5)CC[C@@]4(C)[C@]3(C)CC[C@H]2C1(C)C`, the IC50 (in experiment [1]; with KB) was greater than 100 µM throughout. For `CC(=O)O[C@@H]1C[C@@H]2[C@@]3(C)CC[C@@H](OC(=O)CC(=O)OC(C)(C)C)C(C)(C)[C@@H]3CC[C@@]2(C)[C@]2(C)CC[C@H]([C@]3(C)CC[C@H](C(C)(C)O)O3)[C@@H]12`, the IC50 is greater than 100 µM in experiment [1] and 31.5 µM in the experiment on KB. `COc1ccc(OC)c(NC(=O)CC(=O)O[C@@H]2CC[C@]3(C)[C@H]4C[C@@H](OC(C)=O)[C@@H]5[C@@H]([C@]6(C)CC[C@H](C(C)(C)O)O6)CC[C@@]5(C)[C@]4(C)CC[C@H]3C2(C)C)c1`: the IC50 (in experiment [1]; with KB) was greater than 100 µM in each case. Take `CCCCCCOC(=O)CC(=O)O[C@@H]1CC[C@]2(C)[C@H]3C[C@@H](OC(C)=O)[C@@H]4[C@@H]([C@]5(C)CC[C@H](C(C)(C)O)O5)CC[C@@]4(C)[C@]3(C)CC[C@H]2C1(C)C`: the IC50 in experiment [1] was greater than 100 µM; with KB, 70.7 µM. In the case of `CC(=O)O[C@@H]1C[C@@H]2[C@@]3(C)CC[C@@H](OC(=O)CC(=O)OCC(C)C)C(C)(C)[C@@H]3CC[C@@]2(C)[C@]2(C)CC[C@H]([C@]3(C)CC[C@H](C(C)(C)O)O3)[C@@H]12`, the half-inhibitory concentration (IC50) was greater than 100 µM in experiment [1] and 33.3 µM in the experiment on KB. Turning to `CCCCCCCCCNC(=O)CC(=O)O[C@@H]1CC[C@]2(C)[C@H]3C[C@@H](OC(C)=O)[C@@H]4[C@@H]([C@]5(C)CC[C@H](C(C)(C)O)O5)CC[C@@]4(C)[C@]3(C)CC[C@H]2C1(C)C`, the IC50 in experiment [1] is greater than 100 µM; in the experiment on KB, 42.8 µM.

`CCCCCCOC(=O)CC(=O)O[C@@H]1CC[C@]2(C)[C@H]3CC[C@@H]4[C@@H]([C@]5(C)CC[C@H](C(C)(C)O)O5)CC[C@@]4(C)[C@]3(C)CC[C@H]2C1(C)C`: the IC50 (in experiment [1]; in the experiment on KB) was greater than 100 µM in each case. In the case of `CCOC(=O)CC(=O)O[C@@H]1CC[C@]2(C)[C@H]3C[C@@H](OC(C)=O)[C@@H]4[C@@H]([C@]5(C)CC[C@H](C(C)(C)O)O5)CC[C@@]4(C)[C@]3(C)CC[C@H]2C1(C)C`, the IC50 is 64.3 µM in experiment [1] and 39.1 µM with KB.

Regarding `CC(=O)O[C@@H]1C[C@@H]2[C@@]3(C)CC[C@@H](OC(=O)CC(=O)NCc4ccccc4)C(C)(C)[C@@H]3CC[C@@]2(C)[C@]2(C)CC[C@H]([C@]3(C)CC[C@H](C(C)(C)OC(=O)C(=O)NCc4ccccc4)O3)[C@@H]12`, the half-maximal inhibitory concentration (IC50) (in experiment [1]; with KB) was greater than 100 µM each time.

Turning to `CC(=O)O[C@@H]1C[C@@H]2[C@@]3(C)CC[C@@H](OC(=O)CC(=O)NCc4ccccc4)C(C)(C)[C@@H]3CC[C@@]2(C)[C@]2(C)CC[C@H]([C@]3(C)CC[C@H](C(C)(C)O)O3)[C@@H]12`, the IC50 in experiment [1] came to 33.2 µM; in the experiment with KB it was 31.9 µM. `CCCCCOC(=O)CC(=O)O[C@@H]1CC[C@]2(C)[C@H]3CC[C@@H]4[C@@H]([C@]5(C)CC[C@H](C(C)(C)O)O5)CC[C@@]4(C)[C@]3(C)CC[C@H]2C1(C)C`: the IC50 (in experiment [1]; in the experiment on KB) was greater than 100 µM in each case. For `CCCCCNC(=O)CC(=O)O[C@@H]1CC[C@]2(C)[C@H]3C[C@@H](OC(C)=O)[C@@H]4[C@@H]([C@]5(C)CC[C@H](C(C)(C)OC(=O)C(=O)NCCCCC)O5)CC[C@@]4(C)[C@]3(C)CC[C@H]2C1(C)C`, the half-inhibitory concentration (IC50) (in experiment [1]; in the experiment on KB) was greater than 100 µM each time.

For `CCCCCCCCCNC(=O)CC(=O)O[C@@H]1CC[C@]2(C)[C@H]3C[C@@H](OC(C)=O)[C@@H]4[C@@H]([C@]5(C)CC[C@H](C(C)(C)OC(=O)C(=O)NCCCCCCCCC)O5)CC[C@@]4(C)[C@]3(C)CC[C@H]2C1(C)C`, the IC50 (in experiment [1]; in the experiment on KB) was greater than 100 µM each time. As for `CCCCNC(=O)CC(=O)O[C@@H]1CC[C@]2(C)[C@H]3C[C@@H](OC(C)=O)[C@@H]4[C@@H]([C@]5(C)CC[C@H](C(C)(C)O)O5)CC[C@@]4(C)[C@]3(C)CC[C@H]2C1(C)C`, the 50% inhibitory concentration (IC50) in experiment [1] stood at 24.4 µM; in the experiment with KB it was 24.9 µM.

Consider `CCCCOC(=O)CC(=O)O[C@@H]1CC[C@]2(C)[C@H]3CC[C@@H]4[C@@H]([C@]5(C)CC[C@H](C(C)(C)O)O5)CC[C@@]4(C)[C@]3(C)CC[C@H]2C1(C)C`, for which the IC50 (in experiment [1]; in the experiment on KB) was greater than 100 µM each time. In the case of `COc1cc2c(c(OC)c1OC)-c1ccc(OC)c(=O)cc1[C@@H](NC(C)=O)CC2` [COLCHICINE], in experiment [1], half-maximal inhibition (IC50) was put at 10.9 µM. As to `CCCCOC(=O)CC(=O)O[C@@H]1CC[C@]2(C)[C@H]3C[C@@H](OC(C)=O)[C@@H]4[C@@H]([C@]5(C)CC[C@H](C(C)(C)O)O5)CC[C@@]4(C)[C@]3(C)CC[C@H]2C1(C)C`, the IC50 in experiment [1] is greater than 100 µM; in the experiment with KB, 40.8 µM. Regarding `CCCCCCCCOC(=O)CC(=O)O[C@@H]1CC[C@]2(C)[C@H]3C[C@@H](OC(C)=O)[C@@H]4[C@@H]([C@]5(C)CC[C@H](C(C)(C)O)O5)CC[C@@]4(C)[C@]3(C)CC[C@H]2C1(C)C`, the half-inhibitory concentration (IC50) (in experiment [1]; in the experiment on KB) was greater than 100 µM each time. Regarding `CC(=O)O[C@@H]1C[C@@H]2[C@@]3(C)CC[C@@H](OC(=O)CC(=O)Nc4ccccc4)C(C)(C)[C@@H]3CC[C@@]2(C)[C@]2(C)CC[C@H]([C@]3(C)CC[C@H](C(C)(C)O)O3)[C@@H]12`, the IC50 in experiment [1] amounted to 26.2 µM; in the experiment with KB, 28.3 µM. For `CC(=O)O[C@@H]1C[C@@H]2[C@@]3(C)CC[C@@H](OC(=O)CC(=O)NC(C)(C)C)C(C)(C)[C@@H]3CC[C@@]2(C)[C@]2(C)CC[C@H]([C@]3(C)CC[C@H](C(C)(C)OC(=O)C(=O)NC(C)(C)C)O3)[C@@H]12` the same measures were greater than 100 µM and greater than 100 µM.

Turning to `CCCOC(=O)CC(=O)O[C@@H]1CC[C@]2(C)[C@H]3CC[C@@H]4[C@@H]([C@]5(C)CC[C@H](C(C)(C)O)O5)CC[C@@]4(C)[C@]3(C)CC[C@H]2C1(C)C`, the IC50 was greater than 100 µM in experiment [1] and 60.3 µM in the experiment on KB. For the compound `CC(C)COC(=O)CC(=O)O[C@@H]1CC[C@]2(C)[C@H]3CC[C@@H]4[C@@H]([C@]5(C)CC[C@H](C(C)(C)O)O5)CC[C@@]4(C)[C@]3(C)CC[C@H]2C1(C)C`, the IC50 in experiment [1] is greater than 100 µM; in the experiment on KB, 97 µM.

Turning to `COc1ccc(OC)c(NC(=O)CC(=O)O[C@@H]2CC[C@]3(C)[C@H]4C[C@@H](OC(C)=O)[C@@H]5[C@@H]([C@]6(C)CC[C@H](C(C)(C)OC(=O)C(=O)Nc7cc(OC)ccc7OC)O6)CC[C@@]5(C)[C@]4(C)CC[C@H]3C2(C)C)c1`, the IC50 (in experiment [1]; in the experiment with KB) was greater than 100 µM throughout. As for `CCCCCCCOC(=O)CC(=O)O[C@@H]1CC[C@]2(C)[C@H]3C[C@@H](OC(C)=O)[C@@H]4[C@@H]([C@]5(C)CC[C@H](C(C)(C)O)O5)CC[C@@]4(C)[C@]3(C)CC[C@H]2C1(C)C`, the IC50 (in experiment [1]; in the experiment on KB) was greater than 100 µM throughout.

For the compound `CCCCCNC(=O)CC(=O)O[C@@H]1CC[C@]2(C)[C@H]3C[C@@H](OC(C)=O)[C@@H]4[C@@H]([C@]5(C)CC[C@H](C(C)(C)O)O5)CC[C@@]4(C)[C@]3(C)CC[C@H]2C1(C)C`, the IC50 (in experiment [1]; in the experiment with KB) was 38.3 µM each time. Take `CC(=O)O[C@@H]1C[C@@H]2[C@@]3(C)CC[C@@H](OC(=O)CC(=O)OC(C)C)C(C)(C)[C@@H]3CC[C@@]2(C)[C@]2(C)CC[C@H]([C@]3(C)CC[C@H](C(C)(C)O)O3)[C@@H]12`: the IC50 in experiment [1] was greater than 100 µM; with KB, 74.6 µM. For the compound `COc1ccc(CCN(C)CCCC(C#N)(c2ccc(OC)c(OC)c2)C(C)C)cc1OC` (stereo not drawn), the half-inhibitory concentration (IC50) in experiment [1] was greater than 100 µM.
